Assay results as given in publication PMC5060091 (ChemMedChem, 2016).
Values joined by “and” are separate entries in the source; they are usually repeats but may differ in a detail not shown here. Equal values may be shown once. Read-outs that look alike come from different tables or passages of the source.

How the values were obtained:
[1] = test system: C. albicans ATCC 90819(R); experiment: MIC, broth dilution, strain D; type: cell-based, Candida albicans; conditions: Candida albicans
Outline: (§1)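 Broth dilution MIC assay on the Candida panel: C. albicans strains A–G, C. glabrata (H), C. krusei (I) and C. parapsilosis (J). Test compounds were delivered in DMSO, with DMSO kept below 1% in the assay. The MIC is reported in µg/mL, with µM in parentheses. Reference antifungals (a polyene and four azoles) were run alongside.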

[2] = test system: Aspergillus nidulans ATCC 38163; experiment: MIC, broth dilution, strain L; type: cell-based; conditions: Aspergillus nidulans
[3] = test system: C. albicans ATCC MYA-1237(R); experiment: MIC, broth dilution, strain F; type: cell-based, Candida albicans; conditions: Candida albicans
Outline: as §1

[4] = test system: C. albicans ATCC MYA-1003(R); experiment: MIC, broth dilution, strain G; type: cell-based, Candida albicans; conditions: Candida albicans
Outline: as §1

[5] = Mammalian cytotoxicity, resazurin assay, HEK293; type: cell-based; conditions: human, HEK293 cells
[6] = test system: Aspergillus terreus ATCC MYA-3633; experiment: MIC, broth dilution, strain M; type: cell-based; conditions: Aspergillus terreus
C. albicans ATCC 64124 = experiment: MIC, broth dilution, strain B; type: cell-based, Candida albicans; conditions: Candida albicans
Outline: as §1

[7] = test system: Aspergillus flavus ATCC MYA-3631; experiment: MIC, broth dilution, strain K; type: cell-based; conditions: Aspergillus flavus
[8] = test system: C. albicans ATCC 64124 (strain B); experiment: Time-kill assay; type: cell-based, Candida albicans
[9] = test system: murine red blood cells (mRBCs); conditions: data previously presented; cited from earlier work
[10] = test system: C. albicans ATCC MYA-2310(S); experiment: MIC, broth dilution, strain E; type: cell-based, Candida albicans; conditions: Candida albicans
Outline: as §1

[11] = test system: C. albicans ATCC MYA-2876(S); experiment: MIC, broth dilution, strain C; type: cell-based, Candida albicans; conditions: Candida albicans
Outline: as §1

[12] = test system: Candida albicans ATCC 10231; experiment: MIC, broth dilution, strain A; type: cell-based; conditions: Candida albicans
Outline: as §1

[13] = test system: C. albicans ATCC 10231 (strain A); experiment: ROS induction assay; type: cell-based, Candida albicans; conditions: 1× and 2× MIC, 1-h treatment; H2O2 1 mM
Outline: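 C. albicans ATCC 10231 cells were incubated 1 h at 37 °C with test compound at 1× or 2× MIC, with no drug (negative control), or with 1 mM H₂O₂ (positive control). DCFH-DA (40 µg/mL) was then added. ROS were detected and imaged by fluorescence microscopy.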

[14] = read-out: MIC (MIC-0) in µM (parentheses)

MIC ([1]; ATCC90819, read-out: MIC (MIC-0)): 1.56 µg/mL
MIC ([1]; ATCC90819, read-out: MIC (MIC-0) in µM (parentheses)): 5.69 µM
MIC ([2]; ATCC38163, read-out: MIC (MIC-0)): 1.56 µg/mL
MIC ([2]; ATCC38163, read-out: MIC (MIC-0) in µM (parentheses)): 5.69 µM
MIC ([3]; read-out: MIC (MIC-0)): > 12.5 µg/mL
MIC [3, 14]: > 45.6 µM
MIC ([4]; read-out: MIC (MIC-0)): 12.5 µg/mL
MIC [4, 14]: 45.6 µM
MIC ([6]; read-out: MIC (MIC-0)): 1.56 µg/mL
MIC [6, 14]: 5.69 µM
MIC (C. albicans ATCC 64124; ATCC64124, read-out: MIC (MIC-0)): 12.5 µg/mL
MIC (C. albicans ATCC 64124; ATCC64124, read-out: MIC (MIC-0) in µM (parentheses)): 45.6 µM
MIC ([7]; read-out: MIC (MIC-0)): 6.25 µg/mL
MIC [7, 14]: 22.8 µM
MIC ([10]; read-out: MIC (MIC-0)): 3.13 µg/mL
MIC [10, 14]: 11.4 µM
MIC ([11]; read-out: MIC (MIC-0)): 12.5 µg/mL
MIC [11, 14]: 45.6 µM
MIC ([12]; ATCC10231, read-out: MIC (MIC-0)): 12.5 µg/mL
MIC ([12]; ATCC10231, read-out: MIC (MIC-0) in µM (parentheses)): 45.6 µM
SMILES: O=c1c2ccccc2[se]n1-c1ccccc1 [Compound 1, ebselen]
IC50 [5]: > 10 µg/mL and > 36.5 µM
time of complete fungal cell death ([8]; 1× MIC (12.5 µg/mL)): 6 h
time-kill effect ([8]; 1× MIC (1 12.5, 2a 12.5, 3a 0.39, AmB 3.9 µg/mL)): fungicidal
time from which completely fungicidal ([8]; 2× MIC): 3 h
time-kill effect ([8]; 2× MIC (1 25, 2a 25, 3a 0.78, AmB 7.8 µg/mL)): completely fungicidal
fungicidal concentration ([8]; time-kill curves): 12.5 µg/mL and 45.6 µM
concentration until which no significant hemolytic activity was shown [9]: 15.6 µg/mL and 56.9 µM
ROS induction (DCFH-DA fluorescence) [13]: highly fluorescent
